# In ChEMBL document CHEMBL2413066, “Molecular docking guided structure based design of symmetrical N,N'-disubstituted urea/thiourea as HIV-1 gp120-CD4 binding inhibitors” (Bioorg Med Chem, 2013):
# Assay: Inhibition of HIV1 gp120-CD4 (unknown origin) interaction after 1 hr by ELISA
# Design: species or system Human immunodeficiency virus 1
# Procedure, shortened: (§1)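 Capture ELISA for gp120–CD4 binding. Compounds diluted in diluent buffer over 0.1–1000 ng/ml and added with positive reference CD4 (1000 ng/ml). The CD4 standard ran in twofold dilutions from 1000 to 0.5 ng/ml. Incubation 1 h at room temperature, three washes, then conjugate at 1:100 for 1 h. TMB for 10 min, reaction stopped, absorbance read at 450 nm; IC50 derived.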
row,IC50 [µM],Compound
1,0.247,O=C(NCc1nc2ccccc2[nH]1)NCc1nc2ccccc2[nH]1
2,0.126,S=C(Nc1ccc(-c2nc3ccccc3[nH]2)cc1)Nc1ccc(-c2nc3ccccc3[nH]2)cc1
3,0.013,S=C(NCc1nc2ccccc2[nH]1)NCc1nc2ccccc2[nH]1
4,0.197,O=C(Nc1ccc(Cc2nc3ccccc3[nH]2)cc1)Nc1ccc(Cc2nc3ccccc3[nH]2)cc1
5,0.149,S=C(Nc1ccc(Cc2nc3ccccc3[nH]2)cc1)Nc1ccc(Cc2nc3ccccc3[nH]2)cc1
6,0.188,O=C(Nc1ccc(-c2nc3ccccc3[nH]2)cc1)Nc1ccc(-c2nc3ccccc3[nH]2)cc1

# Assay: Inhibition of HIV-1 gp120-CD4 (unknown origin) interaction
# Design: species or system Human immunodeficiency virus 1
# Procedure, shortened: as §1
row,pIC50,Compound
1,4.886,C[C@@H]1CN(S(=O)(=O)c2c[nH]c3ncccc23)CCN1C(=O)c1ccccc1
2,7.588,COc1ncc(OC)c2c(C(=O)C(=O)N3CCN(C(=O)c4ccccc4)CC3)c[nH]c12
3,6.699,C[C@@H]1CN(C(=O)c2ccccc2)CCN1S(=O)(=O)c1c[nH]c2c(-n3nccn3)ccc(F)c12
4,6.066,C[C@H]1CN(C(=O)c2ccccc2)CCN1S(=O)(=O)c1c[nH]c2ncccc12
5,5.328,C[C@H]1CN(C(=O)c2ccccc2)CCN1S(=O)(=O)c1c[nH]c2c(F)c(F)c(F)c(F)c12
6,5.372,COc1cccc2[nH]cc(S(=O)(=O)N3CCN(C(=O)c4ccccc4)C[C@@H]3C)c12
7,5.444,C[C@H]1CN(C(=O)c2ccccc2)CCN1S(=O)(=O)c1c[nH]c2ccc(F)cc12
8,6.824,C[C@H]1CN(C(=O)c2ccccc2)CCN1S(=O)(=O)c1c[nH]c2c(-n3ccnn3)ccc(F)c12
9,6.301,C[C@H]1CN(C(=O)c2ccccc2)CCN1S(=O)(=O)c1c[nH]c2c(-n3cncn3)ccc(F)c12
10,7.097,C[C@H]1CN(C(=O)c2ccccc2)CCN1S(=O)(=O)c1c[nH]c2c(-n3ccnc3)nccc12
11,6.824,C[C@H]1CN(C(=O)c2ccccc2)CCN1S(=O)(=O)c1c[nH]c2c(-n3cncn3)nccc12
12,6.208,C[C@H]1CN(C(=O)c2ccccc2)CCN1S(=O)(=O)c1c[nH]c2c(-n3nccn3)ncc(F)c12
13,7.444,C[C@H]1CN(C(=O)c2ccccc2)CCN1S(=O)(=O)c1c[nH]c2c(-n3ccnc3)ncc(F)c12
14,8.301,COc1ncc(OC)c2c(C(=O)C(=O)N3CCN(C(=O)c4ccccc4)C[C@@H]3C)c[nH]c12
15,6.377,C[C@H]1CN(C(=O)c2csc(Br)n2)CCN1S(=O)(=O)c1c[nH]c2ncccc12
16,6.284,C[C@H]1CN(C(=O)c2csc(N)n2)CCN1S(=O)(=O)c1c[nH]c2ncccc12
17,5.721,Cc1csc(C(=O)N2CCN(S(=O)(=O)c3c[nH]c4ncccc34)[C@@H](C)C2)c1
18,5.638,Cc1ccc(C(=O)N2CCN(S(=O)(=O)c3c[nH]c4ncccc34)[C@@H](C)C2)s1
19,5.62,C[C@H]1CN(C(=O)c2ccn(C)n2)CCN1S(=O)(=O)c1c[nH]c2ncccc12
20,5.523,C[C@H]1CN(C(=O)c2cc3ccccc3o2)CCN1S(=O)(=O)c1c[nH]c2ncccc12
21,5.481,C[C@H]1CN(C(=O)c2ccccn2)CCN1S(=O)(=O)c1c[nH]c2ncccc12
22,5.041,C[C@H]1CN(C(=O)c2cnccn2)CCN1S(=O)(=O)c1c[nH]c2ncccc12
23,4.796,CC[C@H]1CN(C(=O)c2ccccc2)CCN1S(=O)(=O)c1c[nH]c2ncccc12
24,6.367,C[C@H]1CN(C(=O)c2ccccc2)CCN1S(=O)(=O)c1c[nH]c2ccccc12
25,6.699,C[C@H]1CN(C(=O)c2ccccc2)CCN1S(=O)(=O)c1c[nH]c2cccc(F)c12
26,6.432,C[C@H]1CN(C(=O)c2ccccc2)CCN1S(=O)(=O)c1c[nH]c2c(F)ccc(F)c12
27,8.097,COc1cc[nH]c2ncc(C(=O)C(=O)N3CCN(C(=O)c4ccccc4)C[C@@H]3C)c1-2
28,7.523,C[C@H]1CN(C(=O)c2ccccc2)CCN1C(=O)C(=O)c1c[nH]c2ncccc12
29,4.657,O=C(c1ccccc1)N1CCN(S(=O)(=O)c2c[nH]c3ncccc23)CC1
30,6.284,O=C(C(=O)N1CCN(C(=O)c2ccccc2)CC1)c1c[nH]c2ncccc12
